# In ChEMBL document CHEMBL3813598, “Development of hydroxy-based sphingosine kinase inhibitors and anti-inflammation in dextran sodium sulfate induced colitis in mice” (Bioorg Med Chem, 2016):
# Calls of active or inactive are those of the source. No cut-off for these calls is given here.
# Legend:
# Sphingosine kinase 1 = Sphingosine kinase 1 (Homo sapiens, UniProt Q9NYA1); assay: Inhibition of GST-tagged full length human recombinant SPHK1 expressed in baculovirus using sphingosine as substrate preincubated for 10 mins measured after 1 hr by ADP-quest assay
# Chain of Sphingosine kinase 1 (Q9NYA1 whole entry): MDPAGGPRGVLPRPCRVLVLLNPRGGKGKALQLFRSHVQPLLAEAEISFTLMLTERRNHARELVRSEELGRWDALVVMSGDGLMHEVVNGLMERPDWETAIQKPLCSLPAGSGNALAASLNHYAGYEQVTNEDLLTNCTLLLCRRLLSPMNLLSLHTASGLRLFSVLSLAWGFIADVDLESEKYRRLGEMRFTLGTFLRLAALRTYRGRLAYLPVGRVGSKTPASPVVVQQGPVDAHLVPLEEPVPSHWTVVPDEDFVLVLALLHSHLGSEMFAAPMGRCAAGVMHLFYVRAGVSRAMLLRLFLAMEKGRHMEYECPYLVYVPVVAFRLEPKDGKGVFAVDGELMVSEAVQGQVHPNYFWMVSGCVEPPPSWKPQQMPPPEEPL
# Mus musculus [1] = assay: Antiinflammatory activity in DSS- induced C57BL/6 mouse colon colitis model assessed as cellular infiltration of mononuclear macrophages/neutrophils at 10 mg/kg, ip after 24 hrs by hematoxylin/eosin staining based assay; type: functional, organism-based
# Summary of the method: (§1)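 Colitis induced in female C57BL/6 mice as 2.5% DSS in drinking water for 5 days, then 5 days of water. Dosing ip or 5-ASA ig until sacrifice at day 10. Colons fixed in 10% buffered formalin (pH 7.4) for at least 24 h. Sections scored for cellular infiltration, mucosal lesion and crypt damage to give a histologic score.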
# Mus musculus [2] = assay: Antiinflammatory activity in DSS- induced C57BL/6 mouse colitis model assessed as colon length at 10 mg/kg, ip after 10 days (reference value: 45.68 +/- 1.34 mm); type: functional
# Summary of the method: (§2)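 Female C57BL/6 mice, 6–8 weeks, randomized into five groups. Colitis induced by 2.5% w/v DSS in drinking water for 5 days, then 5 days of normal water. Test agent given ip at 5 or 10 mg/kg, or 5-ASA ig at 50 mg/kg, until study end. Controls were water plus vehicle and DSS plus vehicle. Body weight recorded daily; colon length taken at sacrifice on day 10. Mean ± SD, n = 10.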
# Mus musculus [3] = assay: Antiinflammatory activity in DSS- induced C57BL/6 mouse colitis model assessed as colon length at 5 mg/kg, ip after 10 days (reference value: 45.68 +/- 1.34 mm); type: functional; summary of the method: as §2
# Mus musculus [4] = assay: Antiinflammatory activity in DSS- induced C57BL/6 mouse colitis model assessed as body weight at 10 mg/kg, ip after 10 days (reference value: 15.69 +/- 0.65 g); type: functional; summary of the method: as §2
# Mus musculus [5] = assay: Antiinflammatory activity in DSS- induced C57BL/6 mouse colon colitis model assessed as inhibition of COX2 expression at 5 to 10 mg/kg, ip after 24 hrs by hematoxylin staining based assay; type: functional, organism-based
# Summary of the method: (§3)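 Colons come from the same DSS model, fixed in 10% buffered formalin for at least 24 h. Paraffin sections were deparaffinized. Antigen was retrieved in 10 mM sodium citrate with 0.1% Tween 20 at 100 °C for 20 min. Primary antibody was applied in PBS with 5% BSA and 10% goat serum, then HRP polymer at room temperature for 30 min. Detection was DAB with hematoxylin counterstain. IL-6 and COX-2 positive labeling was counted automatically. Mean ± SD.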
# Mus musculus [6] = assay: Antiinflammatory activity in DSS- induced C57BL/6 mouse colon colitis model assessed as inhibition of IL6 expression at 5 to 10 mg/kg, ip after 24 hrs by hematoxylin staining based assay; type: functional, organism-based; summary of the method: as §3
# Mus musculus [7] = assay: Antiinflammatory activity in DSS- induced C57BL/6 mouse colon colitis model assessed as degeneration/necrosis of crypt cells at 10 mg/kg, ip after 24 hrs by hematoxylin/eosin staining based assay; type: functional, organism-based; summary of the method: as §1
# Mus musculus [8] = assay: Antiinflammatory activity in DSS- induced C57BL/6 mouse colitis model assessed as body weight at 5 mg/kg, ip after 10 days (reference value: 15.69 +/- 0.65 g); type: functional; summary of the method: as §2
# Sphingosine kinase 2 = target: T1, Sphingosine kinase 2 (Homo sapiens, UniProt Q9NRA0); assay: Inhibition of GST-tagged full length human recombinant SPHK2 expressed in baculovirus using sphingosine as substrate preincubated for 10 mins measured after 1 hr by ADP-quest assay
# T1 sequence (Q9NRA0 whole entry): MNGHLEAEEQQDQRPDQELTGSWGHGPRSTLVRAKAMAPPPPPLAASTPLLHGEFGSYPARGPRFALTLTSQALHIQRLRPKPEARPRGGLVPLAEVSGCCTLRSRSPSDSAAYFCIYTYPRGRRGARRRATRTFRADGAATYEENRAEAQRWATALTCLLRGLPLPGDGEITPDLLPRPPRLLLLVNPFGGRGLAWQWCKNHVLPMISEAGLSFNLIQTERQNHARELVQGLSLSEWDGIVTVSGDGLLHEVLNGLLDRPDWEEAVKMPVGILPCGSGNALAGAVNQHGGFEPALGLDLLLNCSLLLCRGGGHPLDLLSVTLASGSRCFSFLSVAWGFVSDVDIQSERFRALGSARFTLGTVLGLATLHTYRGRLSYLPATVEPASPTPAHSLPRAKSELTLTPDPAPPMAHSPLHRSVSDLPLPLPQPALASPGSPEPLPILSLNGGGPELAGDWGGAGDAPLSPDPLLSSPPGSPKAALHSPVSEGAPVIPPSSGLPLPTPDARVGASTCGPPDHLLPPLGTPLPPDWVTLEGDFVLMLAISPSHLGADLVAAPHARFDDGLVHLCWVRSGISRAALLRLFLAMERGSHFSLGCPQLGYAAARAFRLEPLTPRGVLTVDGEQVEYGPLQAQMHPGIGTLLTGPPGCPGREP
# Summary of the method: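 Human recombinant SphK1 or SphK2 with sphingosine substrate and ATP, tested in 384-well format. Enzyme was preincubated with compound for 10 min, then the reaction ran at 28 °C for 1 h. ADP Quest reagents A and B were added for 30 min at room temperature. Fluorescence was read at Ex 530/Em 590 nm. Values are mean of n = 3 in triplicate.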
# Mus musculus [9] = assay: Antiinflammatory activity in DSS- induced C57BL/6 mouse colitis model assessed as change in body weight at 5 to 10 mg/kg, ip after 7 days; type: functional, organism-based; summary of the method: as §2
# Mus musculus [10] = assay: Antiinflammatory activity in DSS- induced C57BL/6 mouse colon colitis model assessed as mucosal/submucosal lesion at 10 mg/kg, ip after 24 hrs by hematoxylin/eosin staining based assay; type: functional, organism-based; summary of the method: as §1
smiles,measurement,setting,value
COc1cccc(COc2ccc(/C=N/NC(=O)c3cc(O)c(O)c(O)c3)cc2)c1,IC50,Sphingosine kinase 1,4.36 µM
same,Activity,Mus musculus [1],Active
same,Activity,Mus musculus [2],51.41 mm
same,Activity,Mus musculus [3],53.04 mm
same,Activity,Mus musculus [4],17.5 g
same,inhibition,Mus musculus [5],Active
same,inhibition,Mus musculus [6],Active
same,Activity,Mus musculus [7],Active
same,Activity,Mus musculus [8],17.1 g
same,IC50,Sphingosine kinase 2,2.17 µM
same,Activity,Mus musculus [9],inactive
same,Activity,Mus musculus [10],Active
